Test results as given in paper PMC8856734 (Journal of medicinal chemistry, 2021).

Key:
BRD4 BD1 [1] = target: T1, BRD4 BD1 (Homo sapiens, UniProt O60885); assay: BRD4 AlphaScreen assay with biotinylated JQ1; type: binding
CBP = settings: read-out: CBP IC50; cited from earlier work
IRF4/MYC axis = assay: Immunoblot of MYC and IRF4 in MM.1S cells; type: cell-based; settings: 24 h, 2.5 μM
How it was run: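 MM.1S cells exposed 24 h to DMSO or 2.5 μM of test compounds (CBP/EP300-selective and BRD4-selective). Lysates immunoblotted for MYC and IRF4, with β-actin as loading control.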

BRD4 BD1 [2] = target: T1, BRD4 BD1; assay: Differential scanning fluorometry; type: binding; settings: temperature shift
CBP bromodomain [3] = target: T2, CBP bromodomain (Homo sapiens, UniProt Q92793); assay: Differential scanning fluorometry; type: binding; settings: for DSF selectivity: CBP and EP300 versus BRD4 BD1, compared with CBP30
T2 sequence (Q92793 1085-1192 limits assumed): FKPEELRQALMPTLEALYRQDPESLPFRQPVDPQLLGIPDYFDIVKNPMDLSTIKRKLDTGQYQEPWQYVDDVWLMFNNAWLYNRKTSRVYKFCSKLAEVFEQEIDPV

EP300 (P300) bromodomain = target: T3, EP300 (P300) bromodomain (Homo sapiens, UniProt Q09472); assay: Differential scanning fluorometry; type: binding; settings: temperature shift
T3 sequence (Q09472 1049-1156 limits assumed): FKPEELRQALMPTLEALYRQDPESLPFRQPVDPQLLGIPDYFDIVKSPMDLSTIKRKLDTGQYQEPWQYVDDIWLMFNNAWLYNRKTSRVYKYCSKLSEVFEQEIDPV

CBP bromodomain [4] = target: T2, CBP bromodomain; assay: CBP AlphaScreen assay with biotinylated small molecule probe compound C; type: binding; settings: for loss in inhibitory activity against CBP: other warheads in place of 3,5-dimethylisoxazole; for loss in CBP inhibitory activity: compared to compound 23
multiple myeloma lines = assay: Cell viability, multiple myeloma lines; type: cell-based; settings: 5-day incubation
How it was run: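 Cells seeded at 500/well in 384-well plates; serially pre-diluted test compound added by pin transfer (100 nl). Viability read by CellTiter-Glo luminescence after 5-day incubation. Data normalized to DMSO control; IC50 from nonlinear regression curve fit.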

34 bromodomains = assay: BROMOSCAN profiling against 34 bromodomains; type: binding; settings: 1 μM compound concentration
MYC expression level = assay: Immunoblot of MYC in MOLM13 cells; type: cell-based; settings: 2 h
How it was run: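 MOLM13 cells seeded in 6-well plates at 1×10^6 cells/well and treated 2 h with DMSO or 3.0 μM test compound or reference CBP inhibitor. Protein extracted in RIPA plus protease inhibitor cocktail, run on Bis-Tris gels, wet-transferred to PVDF. Probed for MYC, β-actin, H3 and H3K27ac with IRDye secondaries.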

MOLM13 cells = assay: CellTiter-Glo cell viability, MOLM13; type: cell-based; settings: 5 day, ATP-dependent luminescence
How it was run: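 MOLM13 cells seeded at 500/well in 384-well plates, given serially pre-diluted test compound or reference CBP inhibitor by pin transfer; 5-day incubation, then ATP-dependent luminescence (CellTiter-Glo).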

H3K27ac level = assay: Immunoblot of H3K27ac in MOLM13 cells; type: cell-based; settings: 2 h

## COc1ccc(CCc2nc3cc(-c4c(C)noc4C)ccc3n2C[C@H](C)N2CCOCC2)cc1Cl [CBP30, reference compound]
BRD4 BD1 [1]
  IC50: 10.1 ± 0.55 µM
CBP
  IC50: […]
IRF4/MYC axis
  IRF4/MYC axis perturbation: perturbed

## Cc1noc(C)c1-c1ccn2c(NC3CCCCC3)c(CCc3ccccc3)nc2c1 [Compound 7, N-cyclohexyl-7-(3,5-dimethylisoxazol-4-yl)-2-phenethylimidazo[1,2-a]pyridin-3-amine]
BRD4 BD1 [2]
  DSF activity toward BRD4: very modest activity
CBP bromodomain [3]; temperature shift
  DSF activity against CBP: more active
EP300 (P300) bromodomain
  DSF activity against EP300: more active

## CN1Cc2cc(-c3ccn4c(NC5CCCCC5)c(CCc5ccccc5)nc4c3)ccc2NC1=O [Compound 9]
CBP bromodomain [4]
  loss in inhibitory activity against CBP: greater than 10 fold

## Cc1[nH]nc2cc(-c3ccn4c(NC5CCCCC5)c(CCc5ccccc5)nc4c3)ccc12 [Compound 10]
CBP bromodomain [4]
  loss in inhibitory activity against CBP: greater than 10 fold
IRF4/MYC axis
  IRF4/MYC axis perturbation: not with BRD4 inhibitor

## Cc1noc2cc(-c3ccn4c(NC5CCCCC5)c(CCc5ccccc5)nc4c3)ccc12 [Compound 11]
CBP bromodomain [4]
  loss in inhibitory activity against CBP: greater than 10 fold
IRF4/MYC axis
  IRF4/MYC axis perturbation: not with BRD4 inhibitor

## Cc1noc(C)c1-c1ccn2c(NC(C)(C)C)c(CCc3ccccc3)nc2c1 [Compound 13, N-(tert-butyl)-7-(3,5-dimethylisoxazol-4-yl)-2-phenethylimidazo[1,2-a]pyridin-3-amine]
CBP bromodomain [4]; compared to compound 16
  decrease in CBP inhibitory potency: > 5 fold

## COc1ccc(CCc2nc3cc(-c4c(C)noc4C)ccn3c2NC23CC4CC(CC(C4)C2)C3)cc1 [Compound 14, N-((3s,5s,7s)-adamantan-1-yl)-7-(3,5-dimethylisoxazol-4-yl)-2-(4-methoxyphenethyl)imidazo[1,2-a]pyridin-3-amine]
CBP bromodomain [4]; compared to compound 16
  decrease in CBP inhibitory potency: > 5 fold

## COc1ccc(CCc2nc3cc(-c4c(C)noc4C)ccn3c2NCCN2CCOCC2)cc1 [Compound 15]
CBP bromodomain [4]; compared to compound 16
  decrease in CBP inhibitory potency: ~2 fold

## COc1ccc(CCc2nc3cc(-c4c(C)noc4C)ccn3c2NC2CCCCC2)cc1 [Compound 16, N-cyclohexyl-7-(3,5-dimethylisoxazol-4-yl)-2-(4-methoxyphenethyl)imidazo[1,2-a]pyridin-3-amine]
CBP bromodomain [3]
  DSF selectivity: greater selectivity than the known inhibitor, CBP30
CBP bromodomain [4]; compared to compound 7
  increase in CBP inhibitory potency: 5 fold

## COc1ccc(CCc2nc3cc(-c4c(C)noc4C)ccn3c2NC(C)C)cc1 [Compound 17, 7-(3,5-dimethylisoxazol-4-yl)-N-isopropyl-2-(4-methoxyphenethyl)imidazo[1,2-a]pyridin-3-amine]
CBP bromodomain [4]; compared to compound 16
  decrease in CBP inhibitory potency: ~3 fold

## COc1ccc(CCc2nc3cc(-c4c(C)noc4C)ccn3c2NC(C)(C)C)cc1 [Compound 18]
CBP bromodomain [4]; compared to compound 16
  decrease in CBP inhibitory potency: > 5 fold

## CCCOc1ccc(CCc2nc3cc(-c4c(C)noc4C)ccn3c2NC2CCCCC2)cc1 [Compound 20]
CBP bromodomain [4]; compared to compound 16
  decrease in CBP inhibitory potency: ~ 4 fold

## COc1ccc(CCc2nc3cc(-c4c(C)noc4C)ccn3c2NCc2ccccc2)cc1 [Compound 21]
CBP bromodomain [4]; compared to compound 16
  decrease in CBP inhibitory potency: 10 fold

## COc1ccc(CCc2nc3cc(-c4c(C)noc4C)ccn3c2NCc2ccc(Cl)cc2)cc1 [Compound 22]
CBP bromodomain [4]; compared to compound 16
  decrease in CBP inhibitory potency: 10 fold

## COc1ccc(CCc2nc3cc(-c4c(C)noc4C)ccn3c2NC2CCCCC2)cc1Cl [Compound 23, 2-(3-chloro-4-methoxyphenethyl)-N-cyclohexyl-7-(3,5-dimethylisoxazol-4-yl)imidazo[1,2-a]pyridin-3-amine]
Multiple myeloma lines
  MM cell growth inhibition: IC50 values similar to CBP30
CBP bromodomain [3]
  DSF selectivity: greater selectivity than the known inhibitor, CBP30
34 bromodomains
  BROMOSCAN binding and selectivity: better binding and selectivity compared to compound 7 and 16
CBP bromodomain [4]; compared to compound 16
  more potent against CBP: 2 fold
IRF4/MYC axis
  IRF4/MYC axis perturbation: perturbed
MYC expression level
  MYC level: caused MYC depletion
MOLM13 cells
  MOLM13 cell growth inhibition: IC50 values similar to CBP30
H3K27ac level
  H3K27ac level: reduced the H3K27ac level similar to CBP30

## COc1ccc(CCc2nc3cc(-c4c(C)noc4C)ccn3c2NC2CCCCC2)cc1OC [Compound 32]
CBP bromodomain [4]
  loss in CBP inhibitory activity: ~ 10 fold

## COc1ccc(CCc2nc3cc(-c4c(C)noc4C)ccn3c2NC(C)C)cc1OC [Compound 33, 2-(3,4-dimethoxyphenethyl)-7-(3,5-dimethylisoxazol-4-yl)-N-isopropylimidazo[1,2-a]pyridin-3-amine]
BRD4 BD1 [1]; compared to compound 23
  loss in BRD4 inhibitory activity: 4 fold
CBP bromodomain [4]
  loss in CBP inhibitory activity: 49 fold
